Results: ChEMBL document CHEMBL3425469, “Discovery of imidazo[2,1-b]thiazole HCV NS4B inhibitors exhibiting synergistic effect with other direct-acting antiviral agents” (J Med Chem, 2015)

Assays:
[1] = Cytotoxicity against human HuH7 cells assessed as cell proliferation by cell titer assay; format: cell-based, Huh-7
Outline: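 Huh-7 cells carrying GT1b Con1 bicistronic replicon seeded at 8000 cells/well; compound added at 0.5% DMSO final, 37°C for 72 h. Proliferation read with CellTiter-Fluor reagent per manufacturer; CC50 fitted from concentration-response, average of at least two independent determinations.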

Hepatitis C virus [2] = assay: Antiviral activity against Hepatitis C virus genotype 1b Con1 infected in human HuH7 cells after 72 hrs by luciferase assay; format: functional, cell-based, Hepacivirus hominis; details: genotype 1b Con 1, Huh-7, 72 h
Outline: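 Huh-7 cells stably carrying a genotype 1b Con1 bicistronic luciferase replicon, seeded at 8000 cells/well. Compounds were added at 0.5% DMSO final and incubated at 37°C for 72 h. Read-out was Bright-Glo luciferase, with cell proliferation measured by CellTiter-Fluor. EC50 is the mean of at least two independent runs. Some values are given as percent inhibition at 10 µM.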

Hepatitis C virus [3] = assay: Antiviral activity against Hepatitis C virus genotype 1b Con 1 infected in human HuH7 cells at 10 uM after 72 hrs by luciferase assay; format: functional, Hepacivirus hominis; details: genotype 1b Con 1, Huh-7, 72 h
Outline: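 Huh-7 cells carrying a GT1b Con1 bicistronic luciferase replicon, 8000 cells/well. Compound tested at 10 µM in 0.5% DMSO final, 37°C for 72 h. Replicon signal read as luciferase (Bright-Glo) and reported as percentage inhibition at 10 µM. Cell proliferation measured in parallel with CellTiter-Fluor. Values are the average of at least two independent determinations.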

Hepatitis C virus [4] = assay: Antiviral activity against Hepatitis C virus genotype 1b harboring A156T NS3/4A mutation transfected in human HuH7 cells after 72 hrs by luciferase assay; format: functional, cell-based, Hepacivirus hominis; details: Huh-7, 72 h
Outline: (§1)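 Huh-7 cells were transiently electroporated with genotype 1b replicon RNA carrying the specified mutation and plated at 10000 cells/well. Compounds were added at 0.5% DMSO final for 72 h at 37°C. Read-out was Bright-Glo luciferase. EC50 is the mean of two independent runs within 2-fold of each other. A reference drug EC50 was measured alongside each mutant replicon to validate it.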

Hepatitis C virus [5] = assay: Antiviral activity against Hepatitis C virus genotype 1b harboring H3R NS4B mutation transfected in human HuH7 cells after 72 hrs by luciferase assay; format: functional, cell-based, Hepacivirus hominis; details: Huh-7, 72 h; outline: as §1
Hepatitis C virus [6] = assay: Antiviral activity against Hepatitis C virus genotype 1b harboring Q26R mutation transfected in human HuH7 cells after 72 hrs by luciferase assay; format: functional, cell-based, Hepacivirus hominis; details: Huh-7, 72 h; outline: as §1
Hepatitis C virus [7] = assay: Antiviral activity against Hepatitis C virus genotype 1b harboring H94R mutation transfected in human HuH7 cells after 72 hrs by luciferase assay; format: functional, cell-based, Hepacivirus hominis; details: Huh-7, 72 h; outline: as §1
Hepatitis C virus [8] = assay: Antiviral activity against Hepatitis C virus genotype 1b harboring F98C mutation transfected in human HuH7 cells after 72 hrs by luciferase assay; format: functional, cell-based, Hepacivirus hominis; details: Huh-7, 72 h; outline: as §1
Hepatitis C virus [9] = assay: Antiviral activity against Hepatitis C virus genotype 1b harboring V105M mutation transfected in human HuH7 cells after 72 hrs by luciferase assay; format: functional, cell-based, Hepacivirus hominis; details: Huh-7, 72 h; outline: as §1
Hepatitis C virus [10] = assay: Antiviral activity against Hepatitis C virus genotype 1b harboring Y93H NS5A mutation transfected in human HuH7 cells after 72 hrs by luciferase assay; format: functional, cell-based, Hepacivirus hominis; details: Huh-7, 72 h; outline: as §1
Hepatitis C virus [11] = assay: Antiviral activity against Hepatitis C virus genotype 1b harboring S282T NS5B (active site) mutation transfected in human HuH7 cells after 72 hrs by luciferase assay; format: functional, cell-based, Hepacivirus hominis; details: Huh-7, 72 h; outline: as §1
Hepatitis C virus [12] = assay: Antiviral activity against Hepatitis C virus genotype 1b harboring M423I NS5B (thumb 2) mutation transfected in human HuH7 cells after 72 hrs by luciferase assay; format: functional, cell-based, Hepacivirus hominis; details: Huh-7, 72 h; outline: as §1
Hepatitis C virus [13] = assay: Antiviral activity against Hepatitis C virus genotype 1b harboring P495A NS5B (thumb 1) mutation transfected in human HuH7 cells after 72 hrs by luciferase assay; format: functional, cell-based, Hepacivirus hominis; details: Huh-7, 72 h; outline: as §1
Hepatitis C virus [14] = assay: Antiviral activity against Hepatitis C virus genotype 1b harboring Y448H NS5B (palm) mutation transfected in human HuH7 cells after 72 hrs by luciferase assay; format: functional, cell-based, Hepacivirus hominis; details: Huh-7, 72 h; outline: as §1

SMILES	CC50 [1] [µM]	EC50 (Hepatitis C virus [2]) [µM]	also measured
O=C(c1nc2sc3ccccc3n2c1Cl)N1CCN([C@H]2CC[C@H](O)CC2)C(=O)C1	> 10	0.33	–
Cc1cn2c(Cl)c(C(=O)N3CCN(C4CCCC4)C(=O)C3)nc2s1	> 10	–	inhibition at 10 µM (Hepatitis C virus [3]): 46%
Cc1ccc2c(c1)sc1nc(C(=O)N3CCN(C4CCCC4)C(=O)C3)c(Cl)n12	> 10	0.3	–
O=C(c1nc2sc3cc(Br)ccc3n2c1Cl)N1CCN(C2CCCC2)C(=O)C1	> 10	1.79	–
Cc1c(C(C)C)sc2nc(C(=O)N3CCN(C4CCCC4)C(=O)C3)c(Cl)n12	> 10	–	inhibition at 10 µM (Hepatitis C virus [3]): 50%
Cc1csc2nc(C(=O)N3CCN(C4CCCC4)C(=O)C3)c(Cl)n12	> 10	–	inhibition at 10 µM (Hepatitis C virus [3]): 53%
CC(C)c1cn2c(Cl)c(C(=O)N3CCN(C4CCCC4)C(=O)C3)nc2s1	> 10	1.32	–
CC1CCc2c(sc3nc(C(=O)N4CCN(C5CCCC5)C(=O)C4)c(Cl)n23)C1 (configuration not stated)	> 10	0.26	–
O=C(c1nc2sc3cc(Cl)ccc3n2c1Cl)N1CCN(C2CCCC2)C(=O)C1	> 10	1.85	–
COc1ccc2c(c1)sc1nc(C(=O)N3CCN(C4CCCC4)C(=O)C3)c(Cl)n12	> 10	8.63	–
O=C(c1nc2sc3c(n2c1Cl)CCCC3)N1CCN(C2CCCC2)C(=O)C1	> 10	0.19	–
O=C(c1nc2sccn2c1Cl)N1CCN(C2CCCC2)C(=O)C1	> 10	> 10	–
CC(C)Cc1csc2nc(C(=O)N3CCN(C4CCCC4)C(=O)C3)c(Cl)n12	> 10	0.74	–
O=C(c1nc2sc3ccccc3n2c1Cl)N1CCN(C2CCCC2)C(=O)C1	> 10	0.092	–
CC(C)Cc1c(Cl)sc2nc(C(=O)N3CCN(C4CCCC4)C(=O)C3)c(Cl)n12	> 10	6.7	–
O=C(c1nc2sc3c(n2c1Cl)CCC3)N1CCN(C2CCCC2)C(=O)C1	> 10	0.13	–
O=C1CCCc2c1sc1nc(C(=O)N3CCN(C4CCCC4)C(=O)C3)c(Cl)n21	> 10	> 10	–
O=C(c1nc2sc3c(n2c1Cl)CCCCC3)N1CCN(C2CCCC2)C(=O)C1	> 10	0.94	–
O=C(c1nc2sc(Cl)c(C3CC3)n2c1Cl)N1CCN(C2CCCC2)C(=O)C1	> 10	8.6	–
O=C(c1nc2scc(C3CC3)n2c1Cl)N1CCN([C@H]2CC[C@H](O)CC2)C(=O)C1	> 10	0.89	–
O=C(c1nc2sc3ccccc3n2c1Cl)N1CCN(C2CC=CC2)C(=O)C1	> 10	0.031	EC50 (Hepatitis C virus [4]): 0.077 µM; EC50 (Hepatitis C virus [5]): 4.85 µM; EC50 (Hepatitis C virus [6]): 4.96 µM; EC50 (Hepatitis C virus [7]): 6.4 µM; EC50 (Hepatitis C virus [8]): 3.27 µM; EC50 (Hepatitis C virus [9]): 12.5 µM; EC50 (Hepatitis C virus [10]): 0.019 µM; EC50 (Hepatitis C virus [11]): 0.025 µM; EC50 (Hepatitis C virus [12]): 0.032 µM; EC50 (Hepatitis C virus [13]): 0.022 µM; EC50 (Hepatitis C virus [14]): 0.033 µM
O=C(c1nc2scc(C3CC3)n2c1Cl)N1CCN(C2CC=CC2)C(=O)C1	> 10	0.079	–
CC1(C)CCc2c(sc3nc(C(=O)N4CCN(C5CCCC5)C(=O)C4)c(Cl)n23)C1	> 10	1.12	–
